In PubChem BioAssay AID504859 (Broad Institute, 2011):
Activity calls are given as the source filed them.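 Rule for the calls: active = tumorsphere count inhibition of at least 15% in the mean or in any single replicate; inactive = the rest.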

System: SUM159 tumorsphere formation, imaging, 9 days
Assay: inhibition of SUM159 tumorsphere formation, confirmation, orthogonal assay for breast cancer stem cell project, imaging, single point, dry powder, set 2 (AID 504859)
Settings: at 20 µM; hits give high values
Summary of the method: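 System: SUM159 tumorsphere culture / Input: 1000 SUM159 cells per well / Medium: serum-containing medium with 5% FBS, 0.5% methylcellulose final / Compound: single dose, 200 nL pinned compound / Timing: culture at 37 °C, 5% CO2 / Signal: 2x transmitted-light imaging, 9 sites / Format: Low-attachment wells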

Structure (SMILES)	inhibition
O=C(/C=C/c1ccc(Cl)c(Cl)c1)NC1=NCCS1	2.48% (inactive)
COc1ccc(/C=C/C(=O)NC2=NCCS2)c(OC)c1	3.49% (inactive)
Cc1csc(NC(=O)c2ccc(COc3cccc(OC(F)(F)F)c3)o2)n1	-1.1% (inactive)
Cc1csc(NC(=O)c2ccc(COc3ccccc3)o2)n1	19.1%
CCc1ccc(/C=C/C(=O)NC2=NCCS2)cc1	0.128% (inactive)
O=C(NC1CCCC1)c1ccc(COc2ccccc2)o1	11% (inactive)
Cc1ccc(/C=C/C(=O)NC2=NCCS2)cc1	-19.9% (inactive)
CC(C)c1ccc(/C=C/C(=O)NC2=NCCS2)cc1	15.4%
O=C(/C=C/c1ccc(-c2ccccc2)cc1)NC1=NCCS1	20.5%
Cc1csc(NC(=O)c2ccc(COc3ccccc3F)o2)n1	1.67% (inactive)
Cc1csc(NC(=O)c2ccc(COc3cccc(Cl)c3)o2)n1	5.07% (inactive)
